Results from ChEMBL document CHEMBL4406880, “Design, synthesis, and bioactivity of dihydropyrimidine derivatives as kinesin spindle protein inhibitors” (Bioorg Med Chem, 2019).

Experiments:
Type in all cases: functional
NCI-H460 = test: Growth inhibition of human NCI-H460 cells incubated for 48 hrs by sulforhodamine B assay; conditions: NCI-H460, 48 h
How it was run: (§1)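 NCI-60 five-dose SRB assay in RPMI 1640 with 5% FBS, 37 °C, 5% CO2. Compound given at five tenfold dilutions, 0.01–100 µM, for 48 h. Adherent cells fixed with TCA, suspension cells with 16% final TCA. Bound SRB read at 515 nm and growth calculated against time-zero and untreated controls. GI50 taken from dose–response curves as the concentration giving a 50% decrease in net cell growth.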

U-251 = test: Growth inhibition of human U251 cells incubated for 48 hrs by sulforhodamine B assay; conditions: U-251, 48 h
How it was run: (§2)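 NCI-60 five-dose SRB assay. Cells were exposed for 48 h to tenfold dilutions of 0.01, 0.1, 1, 10 and 100 µM, in RPMI 1640 with 5% FBS. Plates fixed with TCA at the time of drug addition served as the time-zero reference. GI50 is the concentration giving a 50% reduction in net growth. TGI is total growth inhibition. LC50 is a net 50% loss of the initial cells.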

IGROV-1 = test: Growth inhibition of human IGROV1 cells incubated for 48 hrs by sulforhodamine B assay; conditions: IGROV-1, 48 h; how it was run: as §1
OVCAR-3 = test: Growth inhibition of human OVCAR3 cells incubated for 48 hrs by sulforhodamine B assay; conditions: OVCAR-3, 48 h; how it was run: as §1
TK-10 [1] = test: Growth inhibition of human TK10 cells incubated for 48 hrs by sulforhodamine B assay; conditions: TK-10, 48 h; how it was run: as §2
MCF7 = test: Growth inhibition of human MCF7 cells incubated for 48 hrs by sulforhodamine B assay; conditions: MCF7, 48 h; how it was run: as §1
COLO 205 = test: Growth inhibition of human COLO205 cells assessed as cell viability at 100 uM incubated for 48 hrs by sulforhodamine B assay; conditions: COLO 205, 48 h, read-out: Activity
HL-60(TB) [2] = test: Growth inhibition of human HL-60(TB) cells assessed as cell viability at 100 uM incubated for 48 hrs by sulforhodamine B assay; conditions: HL-60, 48 h, read-out: Activity
How it was run: (§3)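 NCI-60 five-dose assay, SRB end-point, same culture conditions. Compound is tested at tenfold dilutions of 0.01, 0.1, 1, 10 and 100 µM for 48 h at 37 °C, with DMSO/PBS vehicle controls. Percentage growth at each concentration is taken against untreated cells and a time-zero plate. GI50 is 50% net growth decrease, TGI is total growth inhibition, and LC50 is 50% loss of initial cells.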

UACC-257 = test: Growth inhibition of human UACC257 cells assessed as cell viability at 1 uM incubated for 48 hrs by sulforhodamine B assay; conditions: UACC-257, 48 h, read-out: Activity
SR = test: Growth inhibition of human SR cells assessed as cell viability at 1 uM incubated for 48 hrs by sulforhodamine B assay; conditions: read-out: Activity
MOLT-4 = test: Growth inhibition of human MOLT4 cells assessed as cell viability at 1 uM incubated for 48 hrs by sulforhodamine B assay; conditions: MOLT-4, 48 h, read-out: Activity
DU-145 = test: Growth inhibition of human DU145 cells assessed as cell viability at 0.1 uM incubated for 48 hrs by sulforhodamine B assay; conditions: DU-145, 48 h, read-out: Activity
TK-10 [3] = test: Growth inhibition of human TK10 cells assessed as cell viability at 0.1 uM incubated for 48 hrs by sulforhodamine B assay; conditions: TK-10, 48 h, read-out: Activity
ACHN = test: Growth inhibition of human ACHN cells assessed as cell viability at 0.1 uM incubated for 48 hrs by sulforhodamine B assay; conditions: read-out: Activity
How it was run: (§4)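 NCI-60 five-dose mode: five tenfold dilutions (0.01, 0.1, 1, 10, 100 µM) are applied for 48 h to cells in RPMI 1640 with 5% FBS at 37 °C. Endpoint is TCA fixation with sulforhodamine B read at 515 nm. % growth comes from the 0 h and control absorbances. GI50 is the concentration giving a 50% reduction in net cell growth.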

A498 = test: Growth inhibition of human A498 cells assessed as cell viability at 0.1 uM incubated for 48 hrs by sulforhodamine B assay; conditions: A498, 48 h, read-out: Activity; how it was run: as §4
SNB-75 = test: Growth inhibition of human SNB75 cells assessed as cell viability at 0.1 uM incubated for 48 hrs by sulforhodamine B assay; conditions: SNB-75, 48 h, read-out: Activity
HL-60(TB) [4] = test: Growth inhibition of human HL-60(TB) cells assessed as cell viability at 0.1 uM incubated for 48 hrs by sulforhodamine B assay; conditions: HL-60, 48 h, read-out: Activity; how it was run: as §3
UO-31 = test: Growth inhibition of human UO31 cells assessed as cell viability at 0.001 uM incubated for 48 hrs by sulforhodamine B assay relative to control; conditions: UO-31, 48 h, read-out: Activity
HCC 2998 = test: Growth inhibition of human HCC2998 cells assessed as cell viability at 0.001 uM incubated for 48 hrs by sulforhodamine B assay relative to control; conditions: HCC 2998, 48 h, read-out: Activity
K562 = test: Growth inhibition of human K562 cells assessed as cell viability at 0.001 uM incubated for 48 hrs by sulforhodamine B assay relative to control; conditions: K562, 48 h, read-out: Activity
786-0 = test: Growth inhibition of human 786-0 cells assessed as cell viability at 100 uM incubated for 48 hrs by sulforhodamine B assay; conditions: 786-0, 48 h, read-out: Activity; how it was run: as §4
CAKI-1 = test: Growth inhibition of human Caki1 cells assessed as cell viability at 100 uM incubated for 48 hrs by sulforhodamine B assay; conditions: CAKI-1, 48 h, read-out: Activity
[5] = read-out: LC50 (the source's name)
[6] = read-out: pLC50 (the source's name) (converted)

`CC1=C(C(=O)OCc2ccccc2)C(c2ccc3c(c2)OCO3)n2c(nc3ccccc32)N1` (racemic) showed a GI50 (NCI-H460; read-out: GI50) of 0.36 µM, a CC50 (NCI-H460; [5]) of over 100 µM and a TGI (NCI-H460; read-out: TGI) of over 100 µM. It also gave a GI50 (NCI-H460; read-out: pGI50 (converted)) of 0.363 µM, a CC50 (NCI-H460; [6]) of over 100 µM and a TGI (NCI-H460; read-out: pTGI) of over 100 µM. The GI50 (U-251; read-out: GI50) was 0.46 µM, the LC50 (U-251; read-out: LC50) was over 100 µM and the TGI (U-251; read-out: TGI) was over 100 µM. It also gave a GI50 (U-251; read-out: pGI50 (converted)) of 0.427 µM, an LC50 (U-251; read-out: pLC50 (converted)) of over 100 µM and a TGI (U-251; read-out: pTGI) of over 100 µM. It also gave a GI50 (IGROV-1; read-out: GI50) of 0.62 µM, a CC50 (IGROV-1; [5]) of over 100 µM and a TGI (IGROV-1; read-out: TGI) of over 100 µM. It also gave a GI50 (IGROV-1; read-out: pGI50 (converted)) of 0.617 µM, a CC50 (IGROV-1; [6]) of over 100 µM and a TGI (IGROV-1; read-out: pTGI) of over 100 µM. It also gave a GI50 (OVCAR-3; read-out: GI50) of 0.26 µM, a CC50 (OVCAR-3; [5]) of over 100 µM and a TGI (OVCAR-3; read-out: TGI) of 1.09 µM. For the same compound, the GI50 (OVCAR-3; read-out: pGI50 (converted)) was 0.257 µM, the CC50 (OVCAR-3; [6]) was over 100 µM and the TGI (OVCAR-3; read-out: pTGI (converted)) was 1.1 µM. The GI50 (TK-10 [1]; read-out: GI50) was over 100 µM, the CC50 (TK-10 [1]; [5]) was over 100 µM and the TGI (TK-10 [1]; read-out: TGI) was over 100 µM. For the same compound, the GI50 (TK-10 [1]; read-out: pGI50 (converted)) was over 100 µM, the CC50 (TK-10 [1]; [6]) was over 100 µM and the TGI (TK-10 [1]; read-out: pTGI) was over 100 µM. The GI50 (MCF7; read-out: GI50) was 0.32 µM, the CC50 (MCF7; [5]) was over 100 µM and the TGI (MCF7; read-out: TGI) was over 100 µM. It also gave a GI50 (MCF7; read-out: pGI50 (converted)) of 0.316 µM, a CC50 (MCF7; [6]) of over 100 µM and a TGI (MCF7; read-out: pTGI) of over 100 µM. It also gave a viability at 100 µM (COLO 205) of 39%, a viability at 100 µM (HL-60(TB) [2]) of 9% and a viability at 1 µM (UACC-257) of 50%. It also gave a viability at 1 µM (SR) of 52%, a viability at 1 µM (MOLT-4) of 43% and a viability at 0.1 µM (DU-145) of 109%. It also gave a viability at 0.1 µM (TK-10 [3]) of 91%, a viability at 0.1 µM (ACHN) of 107% and a viability at 0.1 µM (A498) of 95%. It also gave a viability at 0.1 µM (SNB-75) of 79%, a viability at 0.1 µM (HL-60(TB) [4]) of 97% and a viability at 0.001 µM (UO-31) of 86%. For the same compound, the viability at 0.001 µM (HCC 2998) was 92%, the viability at 0.001 µM (K562) was 93% and the viability at 100 µM (786-0) was 22%. For the same compound, the viability at 100 µM (CAKI-1) was 23%.
